Source: PubChem (several laboratories)
BaF3 parental: parental Ba/F3 cell viability inhibition, counter-screen for JAK2V617F inhibitor project, murine pro-B, CellTiter-Glo luminescence | 220,000 tested, 1.1% active | AID 1486, 2009 | inhibition, % at 5.6 µM | CellTiter-Glo ATP luminescence;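 active means inhibition above a per-campaign cutoff, the mean inhibition of all tested compounds plus 3 SD, cut at about 27% in these data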;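 further: 0% = DMSO wells and 100% = JAK Inhibitor I control wells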
bCat nuc transl: modulators of beta-catenin nuclear translocation, primary screen, imaging, HeLa cells, immunofluorescence, high-content; AID 1665, 2009; nuclear translocation activity, % at 5 µM; 190,000 tested, 0.3% active;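 active means nuclear translocation activity above 50% at 5 µM, with a well cell count of 50 or more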;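 further: per-cell ratio of nuclear to cytoplasmic median beta-catenin stain intensity; plate controls were DMSO negative control for no effect and GSK-3 inhibitor IX positive control for full effect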
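Signal – beta-catenin immunofluorescence imaging with DAPI · Test system – human HeLa cell line · Dosing – 5 µM primary single dose, 0.1% DMSO, 0.02–20 µM confirmation series · Measure – % activation, nuclear-to-cytoplasmic median beta-catenin signal ratio per cell · Incubation – 24 h compound exposure at 37°C, 5% CO2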
Ba/F3 V617F tox: reduced viability of JAK2V617F-dependent Ba/F3 cells, primary screen, JAK2V617F inhibitor project, cell-based, Ba/F3 EpoR-JAK2V617F, luminescence; 220,000 tested, 1.1% active; inhibition, % at 5.6 µM; ATP luminescence; AID 1446, 2008;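 active means inhibition above the campaign mean plus 3 SD over all tested compounds, cut at about 24% in these data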;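 further: cytokine-independent growth of Ba/F3 cells driven by EpoR plus mutant JAK2; 0% = DMSO-treated cells and 100% = JAK inhibitor I control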
Lmaj promast: Leishmania major promastigote growth inhibition, primary screen; AID 1063, 2008; inhibition, % at 10 µM; 200,000 tested, 9% active; Leishmania major promastigotes, resazurin fluorescence viability; in the data active means inhibition above about 50%;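 further: promastigotes grown with compound for 44 hours at 28 °C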
MT stabilizer: microtubule stabilizers in HeLa cells, primary screen, imaging, high-content imaging. HeLa tubulin immunostaining HCS, 24 h; share of cells brighter than vehicle mean+2SD. % tubulin-high responders, % at 10 µM. 200,000 tested, 0.83% active. AID 2205, 2009;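 active means plate Z-score above 3 for both tubulin-high and condensed-nucleus cell shares, with cell loss under 80%, at 10 µM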;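 further: anti alpha tubulin signal scored within the nucleus-defined area of each cell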
APP transl inh: inhibitors of APP translation via 5'UTR reporter, primary screen, APP 5'UTR luciferase, SH-SY5Y cells; 190,000 tested, 0.82% active; inhibition, % at 2 µM; SH-SY5Y APP 5'UTR-luciferase reporter, luminescence;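 active means inhibition above a set limit, derived from the sample mean plus 3 SD, cut at about 45% in these data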
Numbers without * were called inactive; / = not tested or not shown. Only some compounds are listed: those with a hit (about 9.6% of all), similar ones and a draw of the others.

SMILES	BaF3 parental	bCat nuc transl	Ba/F3 V617F tox	Lmaj promast	MT stabilizer	APP transl inh
Cc1cc(C)n(-c2nnc(C)n2/N=C/c2ccco2)n1	8	/	6	-2	1	3
O=S(=O)(c1ccc(Cl)cc1)N(CCCN1CCOCC1)Cc1cccs1	10	-1	-1	68*	2	0
OCCN(CCO)CC(O)COc1ccc(C23CC4CC(CC(C4)C2)C3)cc1 (centres undefined)	6	0	-3	100*	2	53*
COc1ccc(C2C(C#N)=C(C)NC3=C2C(=O)CC(C)(C)C3)cc1 (centres undefined)	4	/	-5	1	2	-2
COC(=O)CSc1nnc(CNC(=O)c2ccccc2F)n1-c1ccccc1	4	-4	5	-8	3	-24
Cc1ccc(Cl)cc1NC(=S)N(CCCN1CCN(C)CC1)Cc1cccs1	8	-4	0	54*	3	0
O=C(CNS(=O)(=O)c1ccccc1)NCC(=O)OCc1ccc(Cl)cc1	2	1	-5	/	/	/
CC(C)NC(=O)COc1nncc2ccccc12	8	-1	-1	-3	2	-19
COc1ccc(/C=c2/sc3n(c2=O)C(c2ccccc2OC)C2=C(N=3)c3ccccc3CC2)cc1O (centres undefined)	29*	1	11	42	33*	84*
CC(C)C(NC(=O)C(Cc1ccccc1)NC(=O)OCc1ccccc1)C(=O)O (centres undefined)	0	0	2	29	2	-8
CCOc1ccc(NS(=O)(=O)c2cc(NC(=O)c3ccc(C)cc3)ccc2Cl)cc1	70*	24	80*	38	21*	87*
Cc1cc(SCC(=O)c2ccc(O)c(O)c2)n2nc(C)c(-c3ccccc3)c2n1	2	4	4	/	/	/
CC1CCCN(CCCOc2ccccc2-c2ccccc2)C1 (centres undefined)	6	-4	1	94*	2	16
CCOC(=O)c1ccc(NC(=S)N(CCCN(CC)CC)Cc2ccco2)cc1	9	-3	1	100*	2	1
CC1CN(CCC(=O)Nc2ccc3c(c2)OCO3)CC(C)O1 (centres undefined)	9	-1	1	-5	4	0
Cc1ccc(-n2nnnc2-c2cnc(-c3cccnc3)nc2C(F)(F)F)cc1	3	-4	-2	4	2	4
COc1cc(NC(c2ccccc2)c2ccccc2)cc(OC)c1OC	6	-2	7	96*	2	10
Cc1ccc(C(=O)Nc2cccc(C(=O)NCc3ccco3)c2)cc1	3	/	0	1	3	-31
O=S(=O)(NCC(c1cccnc1)N1CCN(c2ccc(F)cc2)CC1)c1cccs1 (centres undefined)	5	-4	3	87*	3	-6
Cc1ccc(C2=NN(CCC(=O)NCCC(C)C)C(=O)CC2)cc1	4	-1	2	73*	3	15
Cc1cc(NC(=O)C(C)(C)C)no1	3	0	1	-4	2	-16
CCNc1nc(NCC)nc(SCCOC(=O)c2ccccc2)n1	1	0	-5	55*	3	-3
O=c1cc(Nc2ccc3c(c2)OCCO3)[nH]c(=O)n1C1CCCCC1	3	0	12	0	49*	83*
O=[N+]([O-])c1ccc(N/N=C/c2sc(N3CCOCC3)nc2-c2ccccc2)c(S(=O)(=O)Nc2ccc(Cl)cc2)c1	7	2	2	66*	24	6
COc1cc(Br)cc(CN2CCN(C/C=C/c3ccccc3)CC2)c1O	5	-2	-1	88*	4	0
SMILES	BaF3 parental	bCat nuc transl	Ba/F3 V617F tox	Lmaj promast	MT stabilizer	APP transl inh
O=C(Cn1nnc(-c2ccccc2NC(=O)c2ccccc2F)n1)NC1CCCC1	3	3	0	-2	2	-9
CCCSc1cc(NCCOC(=O)CCC)c([N+](=O)[O-])c2nonc12	4	-1	-3	2	3	11
O=C(CN1CCNC(=O)C1)NCCc1ccc(Cl)cc1Cl	7	-1	-1	-2	2	-38
CC(C)C(=O)Nc1nnc(CCN2CCCCC2)s1	2	/	-5	-2	2	-7
CC(C)NC(=O)C1CCN(C(=O)c2cc3sccc3n2Cc2ccc(F)cc2)CC1	0	/	-3	13	2	2
Cc1cc(C)nc(/N=C(\N)Nc2ccc(C(C)C)cc2)n1	2	0	3	/	/	/
Cc1ccsc1/C=C/c1ccc2ccccc2n1	2	-2	-1	0	2	-177
CCOC(=O)N1CCN(C(=O)c2ccc(Cl)c(S(=O)(=O)N3CCOCC3)c2)CC1	-1	0	-3	-1	3	-9
COc1ccc(NC(=O)C(c2cc3c(cc2[N+](=O)[O-])OCO3)N(C)Cc2ccccc2)cc1 (centres undefined)	3	-5	0	7	4	-27
COc1c(Cl)cnn(-c2ccc(C)cc2)c1=O	10	-5	6	-2	2	13
Cn1c(=O)n(C)c2cc(/C=N/n3cnnc3)ccc21	3	1	1	19	2	-4
COc1ccc(S(=O)(=O)N[C@@H](Cc2ccc(Cl)cc2)C(=O)N2CC[C@@]3(O)CCCC[C@H]3C2)cc1	2	-1	-3	86*	3	-3
CCCCOC(=O)Nc1cccc(C(=O)OCC)c1	0	-2	6	4	4	-91
CCCc1n(CC)c2ccccc2[n+]1CC(O)COC1CCCCC1 (centres undefined)	50*	-4	33*	97*	4	4
COc1ccccc1-c1nnc(Nc2nc3c(OC)cccc3s2)o1	76*	48	72*	98*	19	87*
Cn1ccnc1C(O)c1cc(C(C)(C)C)c(O)c(C(C)(C)C)c1 (centres undefined)	1	-4	-3	48	4	9
CC(C)(C)n1nnnc1C(c1cccs1)N(Cc1cccnc1)Cc1ccco1 (centres undefined)	-1	-1	-1	79*	2	7
